In one assay the target is T1, apALNR (Aplysia californica, UniProt A0ABM0K1K5).
T1 sequence (A0ABM0K1K5 1-578): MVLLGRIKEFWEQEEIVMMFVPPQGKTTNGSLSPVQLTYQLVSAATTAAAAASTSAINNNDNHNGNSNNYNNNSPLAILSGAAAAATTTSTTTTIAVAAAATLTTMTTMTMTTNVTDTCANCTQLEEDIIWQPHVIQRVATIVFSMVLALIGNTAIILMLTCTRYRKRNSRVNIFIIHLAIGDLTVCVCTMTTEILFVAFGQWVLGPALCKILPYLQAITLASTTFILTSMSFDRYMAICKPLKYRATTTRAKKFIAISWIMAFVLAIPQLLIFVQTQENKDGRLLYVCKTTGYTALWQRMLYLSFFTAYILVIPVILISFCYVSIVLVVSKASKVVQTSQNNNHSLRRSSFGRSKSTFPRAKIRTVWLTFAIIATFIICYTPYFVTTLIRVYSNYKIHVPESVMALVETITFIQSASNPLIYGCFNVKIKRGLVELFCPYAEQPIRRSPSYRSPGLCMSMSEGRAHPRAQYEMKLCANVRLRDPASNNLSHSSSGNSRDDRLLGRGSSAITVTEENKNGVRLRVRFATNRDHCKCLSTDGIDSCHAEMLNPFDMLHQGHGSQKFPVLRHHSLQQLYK
It is filed as cell-based.

A further assay relates to Aplysia feeding network. Put plainly: Feeding network. It counts as cell-based. The conditions noted are these: intact buccal and cerebral ganglia; peptide perfusion vs control. The gist of the method: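 Intact buccal plus cerebral ganglia were recorded intra- and extracellularly during peptide perfusion. A peptide scored active when perfusion gave statistically higher circuit activity than control without peptide. Means were compared by repeated-measures one-way ANOVA, assuming sphericity, with Bonferroni post test.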

From publication PMC5962930 (ACS Chemical Biology, 2018) come the findings set out here.

For orientation: EC50 means the concentration that produces a half-maximal response.

Some results are limits rather than exact numbers.

With H-SYADSKDEESNAALSDFAED-OH, the EC50 at apALNR is over 50 µM. The “feeding network (electrophys.)” value in the assay with Aplysia feeding network is “not active”.
